# Bioassay records deposited in PubChem by several laboratories.
# HUVEC inhibit – inhibitors of human endothelial cell proliferation; viability, % at 10 µM (by protocol); 1.1% of 86,000 active; AID 648; HUVEC proliferation, CellTiter-Glo luminescence, 72 h; active compounds read low;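 active = viability at or below 30%; inactive = viability above 30%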;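 note: 100% = median luminescence of DMSO-only cell control wells on each plate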
# HCT116 bCat-KO – beta-catenin-lacking colon tumor cell growth suppression; HCT116 beta-catenin knockout viability, CellTiter-Glo, 60 h; active compounds read low; viability, % at 10 µM; 1.5% of 140,000 active;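 active = viability at or under a set limit, the compound median less 4 SD, cut at about 6% in these data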;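 note: 0% = Hyamine 1622 control at 20 µM and 100% = untreated cell control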
# Cav3 T inh – inhibitors of human Cav3.2 T-type calcium channel | Cav3.2-expressing cells, Fluo-4 calcium fluorescence FDSS; active compounds read low | O95180 | B-score at 10 µM | AID 449739 | 4% of 100,000 active;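 active = single-dose well whose peak fluorescence ratio is a statistical outlier from its plate by either plate-standardised score or position-corrected B-score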
# HCT116 PTEN-null – growth suppressors of cells with PTEN tumor suppressor deletion; 1.2% of 140,000 active; HCT116 PTEN-null viability, CellTiter-Glo, 60 h; active compounds read low; AID 827; viability, % at 10 µM;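 active = viability at or below a set limit, 4 SD under the median of all tested compounds, cut at about 3.7% in these data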;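 note: PTEN knockout HCT116 line with beta catenin targeted HCT116 as companion control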
# Fibroblast inh – blocks proliferation of human lung fibroblasts; 1.1% of 85,000 active; LL 47 human lung fibroblast viability, ATP luminescence; active compounds read low; viability, % at 10 µM;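 active = viability at or below 50% in the single dose screen; inactive = viability above 50%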;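 note: compound exposure lasted 72 h before the ATP readout; 100% = median luminescence of untreated cell-only wells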
#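 Material: Human LL 47 lung fibroblast cells | Input: 1,150 cells/well | Buffer or medium: IMEM plus 15% FBS | Compound dosing: 0.1% DMSO in all compound wells | Times: Overnight cell rest, 72 h compound treatment at 37 °C | Signal: CellTiter-Glo luminescence measuring cellular ATP | Measure: % viability versus median cells-only luminescence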
# H69AR growth 86K – growth inhibitors of human H69AR lung tumor cells; H69AR lung tumor viability, ATP luminescence, 72 h; active compounds read low; 6% of 85,000 active; viability, % at 10 µM;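 active = viability at or below 40%; inactive = viability above 40%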;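 note: multidrug resistant small cell line overexpressing MRP-1 efflux transporter; 100% = mean luminescence of untreated control wells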
# Starred values were filed as active, the others as inactive; x = no result shown. In the library only some 7.1% were active in any assay of this set; here they are far more common.
SMILES,HUVEC inhibit,HCT116 bCat-KO,Cav3 T inh,HCT116 PTEN-null,Fibroblast inh,H69AR growth 86K
CCOC(=O)c1sc(NC(=O)CSc2nccc(C)n2)c(C#N)c1C,89,11,0.38,5,95,7.2*
CCn1cc(CNC(=O)CCSc2nc(-c3ccco3)cc(C(F)(F)F)n2)cn1,82,67,0.4,54,100,32*
COc1ccc(C2c3c(oc4ccccc4c3=O)C(=O)N2c2ccccn2)cc1 (centres undefined),99,74,0.11,74,88,78
COc1ccc(-c2cc(-c3ccccc3O)[nH]n2)cc1,71,43,-0.13,47,77,13*
C=C(C)CNC(=S)NNC(=O)CCn1c2ccc(Cl)cc2c2cc(Cl)ccc21,x,2.7*,x,3.5*,x,x
CN(C(=O)COC(=O)CNC(=O)C12CC3CC(CC(C3)C1)C2)C1CCS(=O)(=O)C1 (centres undefined),x,98,x,94,x,x
O=C(NNC1=C(C(=O)C(F)(F)F)CCC1)c1ccccc1O,6.8*,74,-6.3*,82,62,30*
NC1=NC(=O)/C(=C/c2c(OS(=O)(=O)c3ccc(Cl)cc3)ccc3ccccc23)S1,x,89,x,97,x,x
Cc1c(Cl)cccc1NC(=S)NNc1ncc(C(F)(F)F)cc1Cl,50,69,-4.3,68,96,16*
CN1CCN(CCC(=O)N2c3ccccc3Sc3ccc(C(F)(F)F)cc32)CC1,85,95,0.12,102,91,85
COC(C/C=C\C(=O)[C@@H](C)OCc1ccccc1)OC,x,x,1.8,x,x,x
CCOC(=O)Cc1csc(NC(=S)NC(=O)C(C)(C)C)n1,x,85,x,97,x,x
O=Cc1c(C(=O)O)n(CC(=O)O)c2ccccc12,x,99,x,91,x,x
COc1ccc2[nH]c(=O)c(CN(CCc3ccccc3)Cc3nnnn3CC3CCCO3)cc2c1 (centres undefined),83,95,-1.8,80,93,27*
O=C(Nc1cccc(C(F)(F)F)c1)C(SCCO)c1ccccc1 (centres undefined),x,87,x,86,x,x
CCN(CC)c1ccc2c(Cl)c(Br)c(=O)oc2c1,47,14,-6.4*,30,34*,12*
CCNc1nc(NCC)nc(-n2nc(C)cc2C)n1,102,95,0.082,89,89,4.7*
C(=C\c1ccccc1)/CSc1nnc(-c2cnccn2)n1Cc1ccco1,62,61,-3.5*,67,87,29*
CC(=O)c1c(C)nc(-c2ccc(Cl)cc2Cl)n1O,98,89,0.8,1.2*,100,90
COc1cccc(OC)c1OCCCOc1ccc(C)cc1Br,x,87,x,82,x,x
COc1ccccc1N1CCN(Cc2ccc(OC)c(OC)c2OC)CC1,86,66,0.98,71,88,103
Cc1ccc(-n2c(O)c(C=Nc3ccc4c(c3)OCO4)c3ccccc3c2=O)cc1C,x,2.0*,-1.6,2.4*,x,x
COc1ccc(NC(=O)c2cc3n(n2)C(C(F)(F)F)CC(c2ccc4c(c2)OCO4)N3)cc1OC (centres undefined),82,16,x,24,96,68
COC(=O)C1CSC(C(=O)OC)N1C(=O)Nc1ccc(Cl)cc1 (centres undefined),x,103,0.074,109,x,x
CCOC(=O)c1cc(C)n(CCc2ccccc2)c1C,105,63,-3.8*,78,99,87
SMILES,HUVEC inhibit,HCT116 bCat-KO,Cav3 T inh,HCT116 PTEN-null,Fibroblast inh,H69AR growth 86K
CC(=O)CSc1nc2ccccc2o1,104,96,-0.1,101,108,106
CC1CCN(c2nc3ccccc3nc2C(C#N)S(=O)(=O)c2ccccc2)CC1 (centres undefined),45,x,x,x,88,80
Cc1cccc(C(=O)Nc2ccc(C(=O)/C=C/c3cccnc3)cc2)c1,x,1.4*,x,1.6*,x,x
S=C(NCCC(c1ccccc1)c1ccccc1)Nc1ccc(Cl)cc1,x,76,-3*,70,x,x
Cc1ccccc1NC(=O)c1c(O)c2cccc3c2n(c1=O)CCC3,98,x,x,x,92,31*
Cn1c(-c2ccc(F)cc2)cnc1NCc1ccccc1,94,73,0.42,80,93,74
CC(NC(=O)CSc1ncccn1)c1ccccc1 (centres undefined),91,102,0.92,89,89,x
